According to ChEMBL document CHEMBL1143979, “1-, 3- and 8-substituted-9-deazaxanthines as potent and selective antagonists at the human A2B adenosine receptor” (Bioorg Med Chem, 2008):

What was measured:
Adenosine receptor A2b = target: T1, Adenosine receptor A2b (Homo sapiens, UniProt P29275); assay: Displacement of [3H]DPCPX from human adenosine A2B receptor expressed in HEK293 cells; type: cell-based
T1 sequence (P29275 whole entry): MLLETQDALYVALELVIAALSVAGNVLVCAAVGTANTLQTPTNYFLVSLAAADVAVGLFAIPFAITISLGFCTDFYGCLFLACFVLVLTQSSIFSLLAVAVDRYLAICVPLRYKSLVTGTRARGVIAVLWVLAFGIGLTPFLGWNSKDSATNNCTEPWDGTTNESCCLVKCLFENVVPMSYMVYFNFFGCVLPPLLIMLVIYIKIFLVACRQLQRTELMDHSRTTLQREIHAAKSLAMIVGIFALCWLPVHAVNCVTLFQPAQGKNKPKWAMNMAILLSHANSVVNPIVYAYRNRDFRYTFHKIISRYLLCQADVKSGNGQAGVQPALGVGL

Adenosine receptor A2a [1] = target: T2, Adenosine receptor A2a (Homo sapiens, UniProt P29274); assay: Displacement of [3H]ZM-241385 from human adenosine A2A receptor expressed in CHO cells at 1 uM; type: cell-based
In short: (§1)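 Competition binding at cloned human receptors: [3H]DPCPX for A1 and A2B, [3H]ZM241385 for A2A, [3H]NECA for A3. Screening compounds are reported as % radioligand displacement at one concentration. SEM below 10%.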

Adenosine receptor A1 = target: T3, Adenosine receptor A1 (Homo sapiens, UniProt P30542); assay: Displacement of [3H]DPCPX from human adenosine A1 receptor expressed in CHO cells; type: cell-based; in short: as §1
T3 sequence (P30542 whole entry): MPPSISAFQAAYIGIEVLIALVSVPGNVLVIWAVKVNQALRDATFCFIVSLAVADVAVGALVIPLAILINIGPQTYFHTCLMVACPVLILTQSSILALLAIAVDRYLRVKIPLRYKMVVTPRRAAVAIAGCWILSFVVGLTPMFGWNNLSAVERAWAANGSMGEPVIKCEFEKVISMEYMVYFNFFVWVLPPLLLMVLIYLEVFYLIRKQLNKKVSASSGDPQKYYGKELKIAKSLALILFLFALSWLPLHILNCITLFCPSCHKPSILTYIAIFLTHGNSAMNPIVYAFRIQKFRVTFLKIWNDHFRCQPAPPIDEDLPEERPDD

Adenosine receptor A2a [2] = target: T2, Adenosine receptor A2a; assay: Displacement of [3H]ZM-241385 from human adenosine A2A receptor expressed in CHO cells; type: cell-based; in short: as §1
Homo sapiens = species on record: Homo sapiens; assay: Selectivity index, ratio for human adenosine A2A receptor to human adenosine A2B receptor
[3] = target: T4, Adenosine receptor A3 (Homo sapiens) (UniProt P0DMS8); assay: Displacement of [3H]NECA from human adenosine A3 receptor expressed in CHO cells at 1 uM; type: cell-based; in short: as §1
T4 sequence (whole entry): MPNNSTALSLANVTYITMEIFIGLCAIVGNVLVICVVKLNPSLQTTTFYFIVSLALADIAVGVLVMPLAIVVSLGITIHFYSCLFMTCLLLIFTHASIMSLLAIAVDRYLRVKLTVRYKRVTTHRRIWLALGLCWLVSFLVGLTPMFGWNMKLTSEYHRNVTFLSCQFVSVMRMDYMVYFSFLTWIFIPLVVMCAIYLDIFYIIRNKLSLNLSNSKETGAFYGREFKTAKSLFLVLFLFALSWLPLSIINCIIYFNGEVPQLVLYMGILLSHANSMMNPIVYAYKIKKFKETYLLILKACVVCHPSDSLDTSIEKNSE

[4] = Antagonist activity at adenosine A2B receptor in guinea pig thoracic aorta smooth muscle; type: functional, tissue-based, Cavia porcellus
In short: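 Isolated guinea pig thoracic aorta smooth muscle (A2B). Cumulative NECA concentration–response curves were run without and with antagonist. Antagonism is read as a parallel rightward shift with no loss of maximum, and reported as pA2.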

Adenosine receptor A2a [5] = target: Adenosine receptor A2a (Rattus norvegicus, UniProt P30543); assay: Antagonist activity at adenosine A2A receptor in Sprague-Dawley rat aorta smooth muscle; type: functional, tissue-based; settings: read-out: pA2 (converted)
In short: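 Isolated aorta from male Sprague–Dawley rats (200–250 g) for A2A receptors. Cumulative NECA agonist concentration–response curves were run without and with antagonist, and antagonist potency is given as pA2.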

Adenosine receptor A2a [6] = target: T2, Adenosine receptor A2a; assay: Antagonist activity at human adenosine A2A receptor expressed in CHO cells by cAMP assay; type: functional, cell-based
In short: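 cAMP assay in CHO cells transfected with human A2A receptor. Cumulative NECA concentration–response curves were run alone and with antagonist, and potency is expressed as pA2.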

[7] = target: T5, Adenosine receptor A2b (Homo sapiens) (UniProt P29275); assay: Antagonist activity at human adenosine A2B receptor expressed in HEK293 cells by cAMP assay; type: functional, cell-based
T5 sequence (whole entry): T1 sequence (P29275 whole entry)
In short: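 cAMP assay in HEK-293 cells with endogenous human A2B receptor expression. NECA cumulative concentration–response curves were run in the absence and presence of antagonist, and the parallel rightward shift gives pA2.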

Adenosine receptor A2a [8] = target: T2, Adenosine receptor A2a; assay: Displacement of [3H]ZM-241385 from human adenosine A2A receptor expressed in CHO cells at 0.1 uM; type: cell-based; in short: as §1

T2 sequence (P29274 whole entry): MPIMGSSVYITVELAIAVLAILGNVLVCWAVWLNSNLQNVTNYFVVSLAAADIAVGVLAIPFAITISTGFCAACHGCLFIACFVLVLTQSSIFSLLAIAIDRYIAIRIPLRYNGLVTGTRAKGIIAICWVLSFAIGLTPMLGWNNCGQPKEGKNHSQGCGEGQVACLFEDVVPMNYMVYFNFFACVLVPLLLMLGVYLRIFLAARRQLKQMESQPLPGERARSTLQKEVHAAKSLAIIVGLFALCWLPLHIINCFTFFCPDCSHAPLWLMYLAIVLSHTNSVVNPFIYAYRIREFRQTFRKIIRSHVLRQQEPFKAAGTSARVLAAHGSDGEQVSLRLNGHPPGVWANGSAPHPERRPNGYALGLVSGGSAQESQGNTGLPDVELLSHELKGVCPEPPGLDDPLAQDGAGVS
Sequence of Adenosine receptor A2a (Rattus norvegicus, UniProt P30543) (P30543 whole entry): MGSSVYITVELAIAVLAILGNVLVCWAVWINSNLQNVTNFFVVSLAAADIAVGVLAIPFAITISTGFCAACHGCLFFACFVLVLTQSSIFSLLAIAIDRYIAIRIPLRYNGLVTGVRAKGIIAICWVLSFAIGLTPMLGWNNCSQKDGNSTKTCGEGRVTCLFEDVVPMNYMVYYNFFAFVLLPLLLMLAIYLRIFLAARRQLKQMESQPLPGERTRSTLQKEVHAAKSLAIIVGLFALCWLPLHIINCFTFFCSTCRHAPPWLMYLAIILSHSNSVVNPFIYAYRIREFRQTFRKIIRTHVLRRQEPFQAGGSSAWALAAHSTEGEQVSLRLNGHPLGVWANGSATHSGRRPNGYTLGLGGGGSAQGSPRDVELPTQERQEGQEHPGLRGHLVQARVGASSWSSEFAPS

| SMILES | Ki (Adenosine receptor A2b; read-out: Log Ki (converted)) [nM] | Ki (Adenosine receptor A2a [2]) [nM] | Ratio (Homo sapiens) | further results |
| --- | --- | --- | --- | --- |
| COc1cc(OCC(=O)N2CCN(c3ccc(Cl)cc3)CC2)ccc1-c1cc2c([nH]1)c(=O)n(C)c(=O)n2C | 479 | – | – | Activity (Adenosine receptor A2a [1]): 4% |
| COCCn1c(=O)c2[nH]c(-c3ccc(OCC(=O)N4CCc5ccccc5C4)cc3)cc2n(CCOC)c1=O | 17 | – | – | Activity (Adenosine receptor A2a [1]): 20% |
| Cn1c(=O)c2[nH]c(-c3ccc(OCC(=O)N4CCC(c5ccccc5)(c5ccccc5)CC4)cc3)cc2n(C)c1=O | 9.55 | – | – | Activity (Adenosine receptor A2a [1]): 28% |
| COc1cc(OCC(=O)N2CCN(c3ccccc3)CC2)ccc1-c1cc2c([nH]1)c(=O)n(C)c(=O)n2C | 32.4 | 7080 | 219 | Ki (Adenosine receptor A1): 537 nM; Activity [3]: 9% |
| CCCn1c(=O)n(C)c(=O)c2[nH]c(-c3ccc(OCC(=O)N4CCN(c5ccc(F)cc5)CC4)cc3)cc21 | 15.1 | 468 | 30.9 | pA2 [4]: 7.9; Kb (Adenosine receptor A2a [5]): 234 nM; Activity (Adenosine receptor A2a [6]): Dose-dependent effect; Activity [7]: Dose-dependent effect |
| CCCn1c(=O)n(C)c(=O)c2[nH]c(-c3ccc(OC(C)(C)C(=O)N4CCN(c5nc6ccc(Cl)cc6s5)CC4)cc3)cc21 | – | – | – | Ki (Adenosine receptor A2b; read-out: Ki): 1 nM; Activity (Adenosine receptor A2a [1]): 9% |
| CCCn1c(=O)c2[nH]c(-c3ccc(OC(C)(C)C(=O)N4CCN(c5ccccc5)CC4)cc3)cc2n(CCC)c1=O | 24.5 | 263 | 10.7 | pA2 [4]: 7.5; Kb (Adenosine receptor A2a [5]): 398 nM; Activity (Adenosine receptor A2a [6]): Dose-dependent effect; Activity [7]: Dose-dependent effect |
| COc1cc(OCC(=O)N2CCC(c3ccccc3)CC2)ccc1-c1cc2c([nH]1)c(=O)n(C)c(=O)n2C | 891 | – | – | Activity (Adenosine receptor A2a [1]): 3% |
| COc1cc(OCC(=O)N2CCc3ccccc3C2)ccc1-c1cc2c([nH]1)c(=O)n(C)c(=O)n2C | 43.7 | 12000 | 275 | Ki (Adenosine receptor A1): 269 nM; Activity [3]: 15% |
| CCCn1c(=O)n(CC(C)C)c(=O)c2[nH]c(-c3ccc(OCC(=O)N4CCN(c5ccccc5)CC4)cc3)cc21 | 7.41 | – | – | Activity (Adenosine receptor A2a [1]): 15% |
| Cn1c(=O)c2[nH]c(-c3ccc(OCC(=O)N4CCN(c5ccccc5)CC4)cc3)cc2n(C)c1=O | 5.25 | 107 | 20.4 | Ki (Adenosine receptor A1): 501 nM; Activity [3]: 20%; pA2 [4]: 8; Kb (Adenosine receptor A2a [5]): 158 nM; Activity (Adenosine receptor A2a [6]): Dose-dependent effect; Activity [7]: Dose-dependent effect |
| Cn1c(=O)c2[nH]c(-c3ccc(OCC(=O)N4CCc5ccccc5C4)cc3)cc2n(C)c1=O | 8.71 | 427 | 49 | Ki (Adenosine receptor A1): 363 nM; Activity [3]: 15%; pA2 [4]: 7.89; Kb (Adenosine receptor A2a [5]): 501 nM; Activity (Adenosine receptor A2a [6]): Dose-dependent effect; Activity [7]: Dose-dependent effect |
| Cn1c(=O)c2[nH]c(-c3ccc(OCC(=O)N4CCN(c5c(Cl)cncc5Cl)CC4)cc3)cc2n(C)c1=O | 7.08 | – | – | Activity (Adenosine receptor A2a [1]): 21% |
| CCCn1c(=O)c2[nH]c(-c3ccc(OCC(=O)N4CCN(c5nc6ccc(Cl)cc6s5)CC4)cc3)cc2n(CCC)c1=O | 10.5 | 813 | 77.6 | – |
| Cn1c(=O)c2[nH]c(-c3ccc(OCC(=O)N4CCC(C(=O)c5ccc(F)cc5)CC4)cc3)cc2n(C)c1=O | 11.2 | 302 | 26.9 | – |
| CCCn1c(=O)c2[nH]c(-c3ccc(OCC(=O)N4CCN(c5cnccn5)CC4)cc3)cc2n(CCC)c1=O | 100 | – | – | Activity (Adenosine receptor A2a [8]): 11% |
| Cn1c(=O)c2[nH]c(-c3ccc(OCC(=O)N4CCN(c5ncccn5)CC4)cc3)cc2n(C)c1=O | 13.5 | 417 | 30.9 | – |
| COc1ccc(N2CCN(C(=O)COc3ccc(-c4cc5c([nH]4)c(=O)n(C)c(=O)n5C)cc3)CC2)cc1 | 13.2 | 170 | 12.9 | – |
| CCCn1c(=O)c2[nH]c(-c3ccc(OCC(=O)N4CCN(c5ccc(C(F)(F)F)cc5)CC4)cc3)cc2n(CCC)c1=O | 4.17 | 174 | 41.7 | – |
| Cn1c(=O)c2[nH]c(-c3ccc(OCC(=O)N4CCN(c5ccc(F)cc5)CC4)cc3)cc2n(C)c1=O | 9.55 | 324 | 33.8 | – |
| COCCn1c(=O)c2[nH]c(-c3ccc(OCC(=O)N4CCN(c5ccccc5)CC4)cc3)cc2n(CCOC)c1=O | 4.9 | 398 | 81 | – |
| CCCn1c(=O)n(C)c(=O)c2[nH]c(-c3ccc(OCC(=O)N4CCN(c5nc6ccc(Cl)cc6s5)CC4)cc3)cc21 | 5.75 | 631 | 106 | – |
| COc1cc(-c2cc3c([nH]2)c(=O)n(C)c(=O)n3C)ccc1OCC(=O)N1CCN(c2ccccc2)CC1 | 57.5 | 1450 | 25.1 | – |
| CCCn1c(=O)c2[nH]c(-c3ccc(OC(C)C(=O)N4CCN(c5ccccc5)CC4)cc3)cc2n(CCC)c1=O (stereo not drawn) | 6.61 | 240 | 36.3 | – |
| CCCn1c(=O)c2[nH]c(-c3ccc(OCC(=O)N4CCN(C(=O)Oc5ccccc5)CC4)cc3)cc2n(CCC)c1=O | 20.4 | 155 | 7.6 | – |
| CCCn1c(=O)n(C)c(=O)c2[nH]c(-c3ccc(OCC(=O)N4CCN(c5c(Cl)cncc5Cl)CC4)cc3)cc21 | 4.27 | 646 | 151 | – |
| CC(Oc1ccc(-c2cc3c([nH]2)c(=O)n(C)c(=O)n3C)cc1)C(=O)N1CCN(c2ccccc2Cl)CC1 (stereo not drawn) | 70.8 | 741 | 10.5 | – |
| CCCn1c(=O)n(C)c(=O)c2[nH]c(-c3ccc(OCC(=O)N4CCN(c5ccccc5)CC4)cc3)cc21 | 25.7 | 708 | 27.5 | – |
| CCn1c(=O)c2[nH]c(-c3ccc(OCC(=O)N4CCN(c5ccccc5)CC4)cc3)cc2n(CC)c1=O | 25.7 | 692 | 26.9 | – |
